M5 PAM – CHRM5 positive allosteric modulation. P08912. CHO-K1 hM5, Fluo-8 calcium, ACh EC20 PAM; 0% = ACh EC20, 100% = ACh EC100. activation, % at 3 µM. hit rate 0.3% among 360,000. AID 624038;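 active = activation above the run cutoff, the mean activation of all test compounds plus 3 SD, cut at about 18% in these data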
Target sequence (P08912 whole entry, looked up): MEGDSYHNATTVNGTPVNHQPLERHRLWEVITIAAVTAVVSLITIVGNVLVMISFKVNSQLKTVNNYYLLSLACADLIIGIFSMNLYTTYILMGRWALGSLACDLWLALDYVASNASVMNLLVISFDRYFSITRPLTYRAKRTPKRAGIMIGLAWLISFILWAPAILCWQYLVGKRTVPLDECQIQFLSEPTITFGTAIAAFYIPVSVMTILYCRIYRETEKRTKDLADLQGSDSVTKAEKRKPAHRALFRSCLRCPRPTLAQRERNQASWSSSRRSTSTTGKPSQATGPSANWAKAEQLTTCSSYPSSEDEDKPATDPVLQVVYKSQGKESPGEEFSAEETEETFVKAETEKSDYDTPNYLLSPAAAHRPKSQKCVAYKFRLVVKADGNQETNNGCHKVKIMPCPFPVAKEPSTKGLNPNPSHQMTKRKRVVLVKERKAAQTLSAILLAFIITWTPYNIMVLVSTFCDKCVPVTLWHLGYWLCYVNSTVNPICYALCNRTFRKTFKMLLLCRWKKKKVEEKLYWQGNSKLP
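Assay system: CHO-K1 hM5 cells. Also added: acetylcholine at EC20 concentration, added after compound. Dosing: 3 µM, single dose. Times: compound preincubation 140 s before EC20 acetylcholine addition. Signal: Fluo-8 calcium fluorescence. Measure: % activation relative to EC20 and EC100 ACh responses. Repeats: singlicate, one well per test compound.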
CHRM4 PAM – potentiates acetylcholine response at human M4 receptor; P08173; CHO-K1 hM4/Gqi5, Fluo-8 calcium fluorescence, ACh EC20; 0% = ACh EC20, 100% = maximal ACh; activation, % at 3 µM; hit rate 0.4% among 360,000; AID 624126;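 active = activation above its plate's cutoff, the mean activation of sample wells plus 3 SD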
M5 antag – CHRM5 antagonism in calcium assay; hit rate 0.59% among 360,000; CHO-hM5 cells, Fluo-8 calcium fluorescence, ACh EC80; inhibition, % at 3 µM;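 active = inhibition above a per-plate cutoff, the mean of that plate's test compounds plus 3 SD, cut at about 27% in these data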;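 note: 0% = acetylcholine EC80 with DMSO and 100% = DMSO without agonist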
M4 antag – antagonists of human muscarinic M4 receptor (CHRM4). hit rate 0.73% among 360,000. CHO-hM4 cells, ACh EC80, Fluo-8 calcium fluorescence. P08173. inhibition, % at 3 µM;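 active = inhibition above its plate's cutoff, the mean inhibition of sample wells plus 3 SD, cut at about 27% in these data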;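 note: 0% = acetylcholine EC80 with DMSO and 100% = DMSO without agonist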
CHRM5 agonist – agonists of human muscarinic M5 receptor (CHRM5); hit rate 0.19% among 360,000; P08912; activation, % at 3 µM; AID 624037; CHO-K1 hM5 cells, Fluo-8 calcium fluorescence; 0% DMSO wells, 100% maximal acetylcholine response;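 active = activation above the run's mean over test compounds plus 3 SD, cut at about 23% in these data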;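 note: signal is peak over basal fluorescence ratio across the kinetic read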
CHRM4 agonist – CHRM4 agonism in calcium assay; CHO-K1 hM4/Gqi5, Fluo-8 calcium fluorescence; vehicle 0%, full acetylcholine response 100%; activation, % at 3 µM; hit rate 0.14% among 360,000; AID 624127;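 active = activation above the run mean over all test wells plus 3 SD, cut at about 32% in these data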;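 note: peak over basal fluorescence ratio per well then scaled between controls; 0% = DMSO wells and 100% = acetylcholine at EC100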
* hit, by the source's call. Only some compounds are listed: those with a hit (about 1.8% of all), similar ones and a draw of the others.

SMILES | M5 PAM | CHRM4 PAM | M5 antag | M4 antag | CHRM5 agonist | CHRM4 agonist
CC1(C)[C@H]2CC=C(CN3CCC(N4CCC(C(=O)N5CCCC5)CC4)CC3)[C@@H]1C2 | -6 | -50 | 8 | 56* | -17 | 1
COc1cccc(CNC(=O)Cc2ccc(S(=O)(=O)N3CCOCC3)s2)c1 | -2 | 4 | 0 | -2 | 2 | 2
O=C(O)CCN1C(=O)C2C3C=CC(C3)C2C1=O (centres undefined) | 1 | -3 | -2 | 9 | -1 | 0
COc1ccc(-n2c(CSc3nc(C)cc(C)n3)nnc2SCC(=O)Nc2nccs2)cc1 | -9 | 0 | 5 | -3 | 1 | 0
O=C1CC(=O)CC(c2ccccc2)C1 | -2 | -2 | -3 | -2 | 2 | 1
CC(C)n1c(=O)[nH]c2ccccc21 | -2 | 1 | -1 | 2 | 1 | 1
c1ccc(Sc2ccccc2CN2CCCC2)cc1 | -34 | -15 | 74* | 39* | -20 | 1
O=C(CCNc1ccc(Cc2ccncc2)cc1)c1cccc([N+](=O)[O-])c1 | -16 | -19 | 22 | 28* | -8 | 3
CC(=O)NO | 2 | -2 | 0 | 6 | 1 | 0
O=C(CN1C(=O)NC2(CCSC2)C1=O)NCc1ccccc1 (centres undefined) | 5 | 18* | 7 | -9 | -1 | 3
CNC(C)C(=O)NC(C(=O)N1CCCC1C(=O)Nc1ccc2ncccc2c1)C(C)C (centres undefined) | 14 | 29* | -5 | -14 | 2 | 0
Fc1ccc2nc(C3CCCCN3Cc3nc(CC4CC4)no3)[nH]c2c1 (centres undefined) | 27* | 9 | 9 | -7 | 3 | 6
CCc1ccc(NC(=O)C(C)Sc2nnc(CN3CCCC3)o2)cc1 (centres undefined) | 2 | 4 | 2 | 2 | 0 | 1
CCCCNC(=O)CN1C(=O)CSc2ccc(S(=O)(=O)N3CCOCC3)cc21 | -2 | -2 | 4 | 7 | 1 | 0
CCOC(=O)C1CCCN(C/C(O)=C(\C#N)c2nc(-c3ccccc3)cs2)C1 (centres undefined) | -6 | 3 | -3 | -4 | 23* | 5
CC(=O)c1cn(CCOc2ccccc2C)c2ccccc12 | -16 | -12 | 29* | 26 | 8 | 14
Cc1ncsc1CCOC(=O)c1ccc(Cl)cc1 | 9 | 24* | -15 | -9 | -4 | 2
C=CCn1c(=O)c(C(=O)Nc2ccccc2O)c(O)c2ccccc21 | -4 | -5 | -2 | 4 | -10 | 0
N#C/C(=C\c1ccc(O)c([N+](=O)[O-])c1)c1nc2ccccc2s1 | -20 | -6 | 31* | 7 | 14 | 14
COc1ccc(S(=O)(=O)NCC2CCCN(C(=O)CCC(F)(F)F)C2)cc1 (centres undefined) | 39* | -6 | 11 | -7 | 14 | 0
CCOC(=O)c1ccc(NC(=S)N2CCCC(C(=O)OCC)C2)cc1 (centres undefined) | -6 | -3 | 17 | 5 | 23 | 3
CCc1nnc(NC(=O)CCN(c2cc(C)cc(C)c2)S(=O)(=O)c2ccc(Cl)cc2)s1 | 19* | 18 | 11 | -15 | 6 | 1
Cc1cc(C)c(CSc2ncc(-c3ccc([N+](=O)[O-])cc3)[nH]2)c(C)c1 | -14 | -13 | 19 | 36* | -3 | 4
NS(=O)(=O)c1ccc(CCNC(=O)COC(=O)C2COc3ccccc3O2)cc1 (centres undefined) | 0 | 1 | 17 | 7 | -1 | 0
COc1ccccc1Nc1nc(N)nc(CN2CCN(Cc3ccccc3)CC2)n1 | -4 | -4 | 4 | 11 | -1 | 0
SMILES | M5 PAM | CHRM4 PAM | M5 antag | M4 antag | CHRM5 agonist | CHRM4 agonist
COc1ccc2cc1Oc1ccc(cc1)C[C@H]1c3cc(c(OC)cc3CCN1C)Oc1c(OC)c(OC)cc3c1[C@H](C2)N(C)CC3 | -9 | -17 | 3 | 78* | 0 | 6
CCCCCCN1Cc2ccccc2C1 | -2 | -7 | 7 | 2 | -8 | 0
O=C(Nc1ccc(C(=O)N2CCCC2)cc1)c1ccc(F)cc1Cl | -8 | -3 | 10 | 2 | -3 | 1
Cc1cnc(NC(=O)c2ccncc2)s1 | 9 | 2 | 1 | -3 | -3 | 0
Cc1ccc(OC(=O)CCS(=O)(=O)c2ccc(C)cc2)cc1 | 16 | 18* | -6 | -1 | -3 | 1
CCC(C)C(CO)NCCCn1cnc(C(=O)Nc2ccc(C)c(C)c2)n1 (centres undefined) | 3 | 6 | -8 | -6 | 1 | 1
CC1(C)CCN2CCC(C)(C)c3c(O)ccc1c32 | -16 | -13 | 41* | 26 | 95* | 30
CC(=NNC(=S)N1CCN(c2ccccn2)CC1)c1ccccn1 | -9 | -6 | 8 | 10 | 4 | 8
CC#C[C@@H](CC)c1ccc2ccn(C)c2c1 | -5 | 1 | 27* | 6 | -5 | 0
CCc1sc(C(=O)Nc2ncccc2O)cc1C | -7 | 20* | -2 | -5 | -5 | 0
Cn1c(=O)c([N+](=O)[O-])c(NCc2ccc3c(c2)OCO3)c2ccccc21 | 14 | -3 | 2 | 8 | -9 | 1
O=C(OCn1ncc(Cl)c(Cl)c1=O)c1cccc(C(F)(F)F)c1 | 3 | -17 | 20 | 58* | -4 | 3
O=C(O)c1ccccc1/C=N/NC(=S)NCc1ccccc1 | 34* | -3 | 32* | 5 | 3 | 3
O=C(O)[C@@H]1CCCN1S(=O)(=O)c1cccc(S(=O)(=O)N2CCC[C@H]2C(=O)O)c1 | 0 | 4 | 7 | 6 | 1 | 0
CC(C)c1cc(C(=O)Nc2cc(Br)ccc2O)no1 | -14 | -8 | 34* | 4 | -4 | 1
